SIRT5 inh – SIRT5 desuccinylase inhibitors, primary screen, biochemical, fluorescence imaging, single point, set 5; AID 652115, 2013; NAD-dependent protein deacylase sirtuin-5, mitochondrial (Homo sapiens), Q9NXA8; hit rate 1.1% among 330,000; Purified SirT5, succinyl-peptide AMC, trypsin-coupled fluorescence; inhibition, % at 15 µM; in the data active = inhibition above about 15%; inconclusive = no clear call, values can overlap the other calls
Target sequence (Q9NXA8 whole entry, looked up): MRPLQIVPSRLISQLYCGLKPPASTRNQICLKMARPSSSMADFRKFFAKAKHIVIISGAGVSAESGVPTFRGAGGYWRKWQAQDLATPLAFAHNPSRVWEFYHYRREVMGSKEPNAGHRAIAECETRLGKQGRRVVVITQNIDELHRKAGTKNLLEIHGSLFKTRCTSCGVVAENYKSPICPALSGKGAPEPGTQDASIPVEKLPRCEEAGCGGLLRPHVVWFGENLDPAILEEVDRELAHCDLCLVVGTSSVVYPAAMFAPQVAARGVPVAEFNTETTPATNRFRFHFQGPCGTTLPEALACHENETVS
FGF22 binding – binders of human FGF22 protein, primary screen, FGF22 synaptogenesis inhibitor project, biophysical, thermal shift, single point; AID 651658, 2012; activity (Tm shift, normalised), % at 9.99 µM; Fibroblast growth factor 22 (Homo sapiens), Q9HCT0; recombinant FGF22 thermal shift, SYPRO orange fluorescence; percent of sucrose octasulfate shift, DMSO zero; hit rate 1.5% among 340,000;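 active = mean Tm shift, scaled 0 neutral to 100 positive control, at about 1.3% or above, every replicate too, limit read from the data; inconclusive = no clear call, values can overlap the other calls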
Target sequence (Q9HCT0 whole entry, looked up): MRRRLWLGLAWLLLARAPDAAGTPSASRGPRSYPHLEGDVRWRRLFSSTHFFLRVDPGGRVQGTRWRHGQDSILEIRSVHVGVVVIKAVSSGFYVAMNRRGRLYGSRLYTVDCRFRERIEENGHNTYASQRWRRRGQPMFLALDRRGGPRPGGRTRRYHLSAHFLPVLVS
ERAP1 inh – human ERAP1 aminopeptidase inhibitors, primary screen, biochemical, single point, plate reader. recombinant ERAP1, Leu-AMC fluorescence, 60 min. inhibition, % at 10.7 µM. hit rate 0.15% among 340,000. AID 652197, 2013;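 active = mean replicate inhibition of at least 30%, or all replicates individually reaching that 30% level; inactive = mean below 30% and not every replicate reaching it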;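 also: 0% = neutral control wells and 100% = L-leucinethiol positive control wells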
PGC1a acetyl inh – inhibitors of PGC1a acetylation signal, primary screen, cell-based, U2OS, AlphaScreen, inhibitor mode; AlphaScreen anti-acetyl-lysine; with virally co-expressed GCN5 acetyltransferase; inhibition, % at 15.6 µM; hit rate 0.17% among 350,000; AID 651687, 2012;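 active = every replicate shows inhibition of at least 40%; inconclusive = mean inhibition at least 40% but some replicate below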;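 also: 0% = neutral control wells and 100% = positive control wells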
FN deposition inh – inhibitors of fibronectin matrix deposition, primary screen, AH1F cells, Alexa488-fibronectin fluorescence, plate reader; inhibition, % at 12.6 µM; AH1F fibroblasts, overnight; hit rate 0.086% among 350,000;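 active = mean inhibition across replicates of 30% or more, regardless of how many single replicates reach that level; inconclusive = mean under 30% yet at least half of replicates reach 30%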;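 also: positive control wells lacked labelled fibronectin entirely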
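Assay system: AH1F fibroblasts / Quantity: 10000 cells per well / Medium: DMEM plus 2% serum, read in PBS / Reagent: labelled fibronectin 24 nM / Dosing: single dose, pinned / Times: 1 h cell attachment, overnight exposure to compound and label / Signal: fluorescence, ex 485 nm, em 525 nm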
The depositor's hits bear a star; ? = inconclusive; . = not tested or not shown. Sampled rows, rich in hits. Any-hit rate of the full collection: about 2.2%.

SMILES	SIRT5 inh	FGF22 binding	ERAP1 inh	PGC1a acetyl inh	FN deposition inh
O=C(COc1cccc(Br)c1)N/N=C/C(=O)c1ccccc1	-4	43*	0	17	7
CCCC#Cc1ccc([C@@H]2[C@@H](CO)N3C(=O)CN(S(=O)(=O)Cc4ccccc4)C[C@@H]23)cc1	-1	.	1	-5	.
COC1OC2COC(c3ccccc3)OC2C(NC(C)=O)C1OC(C)=O (stereo not given)	.	45*	1	.	1
CN(C)CCN(Cc1ccccc1)S(=O)(=O)c1ccc(-c2ccc(=O)[nH]n2)s1	16*	0	-2	12	11
C=CCc1cccc(CNc2c(C)cc(C)cc2C)c1O	-2	44*	3	-18	8
Cc1cccc(C)c1NS(=O)(=O)c1ccc(OCCNS(C)(=O)=O)cc1	-1	43*	-2	7	4
CSc1ccccc1C(=O)C1CCCN(C(=O)c2cncs2)C1 (stereo not given)	-1	0	0	7	-17
O=C(N/N=C/c1ccc([N+](=O)[O-])cc1)c1ccc(COc2ccccc2-c2ccccc2)cc1	-1	44*	2	.	7
CCOCCCNC(=O)C(c1ccc(Cl)cc1)N(Cc1cccs1)C(=O)c1ccccn1 (stereo not given)	18*	1	-5	-2	.
CN1C(=O)C(O)(c2sc(N)nc2-c2ccccc2)c2ccccc21 (stereo not given)	21*	.	-2	5	.
CN(Cc1ccccc1)C(=O)CN1C(=O)NC2(CCCC2)C1=O	-3	0	0	4	20
CCOC(=O)C1=C(O)C(=O)N(Cc2cccnc2)C1c1ccc(C)cc1 (stereo not given)	0	44*	-4	6	-3
CCCc1nc2c(=O)n(C)c(=O)nc-2n(C)n1	1	0	3	75*	5
COc1ccccc1NC(=O)CN(Cc1ccco1)C(=O)c1ccc(N2CCCC2=O)cc1	.	44*	2	.	-5
CCN(CC)CCCN1C(=O)CSC1c1ccc2c(c1)OCO2 (stereo not given)	.	.	.	-12	.
CCc1ccc2c(c1)C(=O)c1ccccc1C2=O	7	43*	2	.	3
COc1ccc(C=C2OC(=O)C(C(C)=O)=C2O)cc1	11	0	0	.	.
O=C(O)CCc1ccc(-c2cccs2)n1CC(=O)Nc1ccccc1C(F)(F)F	0	43*	-2	14	11
COc1ccc2c3c(n(C)c2c1)[C@@H](CO)N(C(=O)Nc1cccc(F)c1)CC31CN(C)C1	-2	0	-1	-4	.
CN(Cc1ccccc1)C(=O)CN1C(=O)NC2(CCCc3sccc32)C1=O (stereo not given)	.	43*	1	1	3
CC(C)NC(=O)Nc1ccc2c(c1)CC(=O)N([C@H](C)CO)C[C@H](C)[C@@H](CN(C)Cc1ccc3c(c1)OCO3)O2	1	-1	-4	-1	.
Cc1noc(C)c1NC(=O)N(C)C[C@H]1Oc2c(NC(=O)c3cnccn3)cccc2C(=O)N([C@H](C)CO)C[C@H]1C	1	1	2	5	10
CCOC(=O)c1c(C)nc(C)c(C(=O)OCC)c1-c1ccc(OC)cc1	26*	0	-4	-4	.
COc1cccc(CNC(=O)C[C@@H]2C=C[C@@H](NC(=O)C3CCOCC3)[C@H](CO)O2)c1	-5	0	-1	4	-13
COc1ccc(S(=O)(=O)Nc2ccc3c(c2)C(=O)N([C@@H](C)CO)C[C@H](C)[C@H](CN(C)S(=O)(=O)c2ccc(Cl)cc2)O3)cc1	.	-1	.	6	.
SMILES	SIRT5 inh	FGF22 binding	ERAP1 inh	PGC1a acetyl inh	FN deposition inh
Fc1cccc(NC(=S)NCCc2ccccc2)c1	-4	1.7*	-4	.	2
COc1cc(C(=O)Nc2nc3ccc(S(C)(=O)=O)cc3s2)cc(OC)c1C	14	0	.	-9	1
COC(=O)CN1C(=O)N/C(=C/c2cc(Cl)c(OC)c(OC)c2)C1=O	-1	0	-1	-1	14
COc1ccc(C[C@H]2CCn3cc(nn3)COC[C@H](Cc3ccccc3)NC2=O)cc1	2	0	1	.	-2
Cn1cnc(S(=O)(=O)Nc2ccccc2N2CCOCC2)c1	15*	0	.	-9	-3
C[C@@H]1CN([C@H](C)CO)C(=O)c2cc(NC(=O)C3CC3)ccc2O[C@@H]1CN(C)Cc1ccc(-c2ccccc2)cc1	7	0	3	-11	.
COc1ccc2c3c([nH]c2c1)[C@@H](CO)N(C(=O)C1CCCC1)CC31CCN(C)CC1	-1	0	-1	.	.
S=C(NCC(c1cccnc1)N1CCOCC1)NC1CCCCC1 (stereo not given)	2	0	-1	3	-13
Cc1ccc(NC(=O)COC(=O)Cn2cnc3c2c(=O)n(C)c(=O)n3C)cc1Cl	0	1	-2	2	-5
Cc1noc(/C=C/N(C)C)c1S(=O)(=O)N(C)CC(=O)NC1CCCCC1	.	.	.	43*	.
C[C@H](CO)N1C[C@H](C)[C@@H](CN(C)Cc2ccc(C(=O)O)cc2)OCCCC[C@H](C)Oc2ccc(NC(=O)NC3CCCCC3)cc2C1=O	-4	0	-3	7	.
Cc1ccc(C)c(NCC(=O)NNC(=S)Nc2ccccc2)c1	18*	0	2	-3	0
O=C(Cn1cc(COc2c(F)c(F)c(Br)c(F)c2F)nn1)c1ccc(O)cc1	0	1.8*	2	-13	0
O=C(Nc1ccc2c(c1)[C@H]1C[C@@H](CC(=O)N3CCCCC3)O[C@@H](CO)[C@H]1O2)NC1CCCC1	-3	0	-2	-3	12
Cc1ccc(S(=O)(=O)N(C)C[C@H]2Oc3ccc(NC(=O)NC4CCCCC4)cc3C(=O)N([C@@H](C)CO)C[C@@H]2C)cc1	-9	0	0	0	.
Cc1ccc2nc3c(cc(C(=O)NCC4CCCO4)c(=N)n3CCCOC(C)C)c(=O)n2c1 (stereo not given)	.	.	.	-5	-13
COc1ccc(NC(=O)N(C)C[C@H]2OCCCC[C@H](C)Oc3ccc(NS(=O)(=O)c4ccc(OC)cc4)cc3C(=O)N([C@H](C)CO)C[C@@H]2C)cc1	.	0	.	-6	6
COc1ccc(Cn2nnnc2CN(Cc2cc3ccc(C)cc3[nH]c2=O)C2CCCC2)cc1	.	.	.	42*	.
C[C@@H]1CN([C@H](C)CO)C(=O)Cc2cc(NC(=O)Cn3cnnn3)ccc2O[C@@H]1CN(C)S(=O)(=O)c1cccs1	2	0	-1	3	.
CCCC[n+]1c(C)sc2cc(OC)ccc21	-4	0	35*	-7	-8
